The results in this text go back to ChEMBL document CHEMBL5029189, “Development of a 1,2,4-Triazole-Based Lead Tankyrase Inhibitor: Part II” (J Med Chem, 2021).

The source made the active and inactive calls. The calls are words filed in the database; no cut-off is given here.

Series [1] relates to COLO 320DM. The series can be described thus: Inhibition of Wnt/beta-catenin signaling pathway in human COLO 320DM cells assessed as reduction in APCDD1 level qRT-PCR analysis. Particulars: dose 0.1-100 nM. The class given is cell-based. For orientation: In qPCR the cycle at which signal appears reflects the starting amount.
Series [2] has as its system COLO 320DM. Nature of the series: Inhibition of Wnt/beta-catenin signaling pathway in human COLO 320DM cells assessed as reduction in DKK1 level qRT-PCR analysis. Particulars: dose 0.1-100 nM. It is filed as cell-based.
Series [3] deals with COLO 320DM. Nature of the series: Inhibition of Wnt/beta-catenin signaling pathway in human COLO 320DM cells assessed as reduction in AXIN2 level qRT-PCR analysis. It is filed as cell-based. To be noted: dose 0.1-100 nM.
The test system of series [4] is COLO 320DM. Nature of the series: Inhibition of Wnt/beta-catenin signaling pathway in human COLO 320DM cells assessed as reduction in nuclear beta-catenin level at 0.1 to 100 nM by immunoblot analysis. Particulars: dose 0.1-100 nM. It is filed as cell-based. A general note: In western blotting, separated proteins are transferred to a membrane and probed.
For series [5], the system named is COLO 320DM. Nature of the series: Inhibition of Wnt/beta-catenin signaling pathway in human COLO 320DM cells assessed as reduction in cytoplasmic beta-catenin level at 0.1 to 100 nM by immunoblot analysis. To be noted: dose 0.1-100 nM. The class given is cell-based.
Series [6] has as its system COLO 320DM. Nature of the series: Inhibition of Wnt/beta-catenin signaling pathway in human COLO 320DM cells assessed as stabilization of AXIN2 at 0.1 to 100 nM by immunoblot analysis. It is filed as cell-based. Particulars: dose 0.1-100 nM.
The test system of series [7] is COLO 320DM. Nature of the series: Inhibition of Wnt/beta-catenin signaling pathway in human COLO 320DM cells assessed as reduction in NKD1 level qRT-PCR analysis. The class given is cell-based. Particulars: dose 0.1-100 nM.
For series [8], the system named is Salmonella typhimurium. The series can be described thus: Genotoxicity in Salmonella typhimurium TA98 in presence of rat liver S9 fraction by Ames test. The class given is toxicity, organism-based. Particulars: salmonella enterica subsp. enterica serovar typhimurium.
Series [9] has as its system Salmonella typhimurium. The series can be described thus: Genotoxicity in Salmonella typhimurium TA100 in presence of rat liver S9 fraction by Ames test. It is filed as toxicity, organism-based. Particulars: salmonella enterica subsp. enterica serovar typhimurium.
The target in series [10] is T1, Nuclear receptor subfamily 1 group I member 2 (Homo sapiens, UniProt O75469).
T1 sequence (O75469 whole entry): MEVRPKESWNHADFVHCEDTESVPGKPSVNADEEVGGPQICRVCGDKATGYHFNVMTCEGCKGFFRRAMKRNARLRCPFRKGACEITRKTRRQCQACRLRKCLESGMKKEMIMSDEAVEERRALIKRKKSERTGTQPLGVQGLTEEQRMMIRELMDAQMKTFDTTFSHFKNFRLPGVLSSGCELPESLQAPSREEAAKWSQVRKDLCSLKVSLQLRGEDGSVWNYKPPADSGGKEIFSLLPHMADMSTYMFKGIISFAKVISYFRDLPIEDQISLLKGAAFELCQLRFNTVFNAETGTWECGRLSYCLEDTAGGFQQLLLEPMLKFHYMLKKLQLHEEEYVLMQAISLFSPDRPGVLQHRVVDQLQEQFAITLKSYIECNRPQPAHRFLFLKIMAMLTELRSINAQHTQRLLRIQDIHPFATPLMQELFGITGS
The series can be described thus: Inhibition of PXR (unknown origin) at 100 uM.

Series [11] has as its system COLO 320DM. Nature of the series: Inhibition of Wnt/beta-catenin signaling pathway in human COLO 320DM cells assessed as stabilization of AXIN1 at 0.1 to 100 nM by immunoblot analysis. It is filed as cell-based. To be noted: dose 0.1-100 nM.
The subject of series [12] is COLO 320DM. Nature of the series: Inhibition of Wnt/beta-catenin signaling pathway in human COLO 320DM cells assessed as effect on TNKS1/2 level by immunoblot analysis. The class given is cell-based. To be noted: dose 0.1-100 nM.
Series [13] in a line: Apparent permeability across apical to basolateral side in human Caco-2 cells at 10 uM incubated for 120 mins by LC-MS/MS analysis. It is filed as ADME, cell-based. For orientation: Caco-2 cells form a polarised layer with tight junctions and transporters.
A short description of series [14]: Metabolic stability in human liver microsomes assessed as intrinsic clearance measured per mg protein incubated up to 60 mins in presence of NADPH by UPLC-MS/MS analysis. The class given is ADME, Microsome. Particulars: read-out: […].
Series [15] in a line: Metabolic stability in mouse liver microsomes assessed as intrinsic clearance measured per mg protein incubated up to 60 mins in presence of NADPH by UPLC-MS/MS analysis. It is filed as ADME, Microsome. Particulars: read-out: CLH.
Series [16] in a line: Inhibition of Wnt/beta-catenin signaling pathway in HEK293T cells incubated for 24 hrs by dual-Glo luciferase assay. Particulars: Homo sapiens, HEK-293T. It is filed as cell-based. The method, boiled down: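 Luciferase-based WNT/β-catenin pathway reporter in human HEK293 cells, run as in earlier work with a reference tankyrase inhibitor included. Each concentration tested in triplicate. IC50 derived by curve fitting, with T/F-tests applied to the fit.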

In the case of `CCOc1ccc(-c2nnc([C@H]3C[C@H](NC(=O)c4cccc5nccnc45)C3)n2-c2ccccc2F)nc1`, the inhibition entry in the series on COLO 320DM [1], with COLO 320DM [2], in the series on COLO 320DM [3], in the series on COLO 320DM [7] and with COLO 320DM [12] was “Dose-Dependent Effect” each time. The inhibition result with COLO 320DM [4], with COLO 320DM [5], with COLO 320DM [6] and in the series on COLO 320DM [11] was “Active” throughout. In addition, the Activity result in the series with Salmonella typhimurium [8] and with Salmonella typhimurium [9] was “Non-Toxic” in each case. For the same compound, the IC50 entry in series [10] is reported as “Not Active”.

Consider `CCOc1ccc(-c2nnc([C@H]3C[C@H](NC(=O)c4ccccn4)C3)n2-c2ccccc2F)nc1`, for which the Papp A→B at 2 h, 10 µM in [13] worked out at 39.5 ×10⁻⁶ cm/s. Further, the microsomal CLint in series [14] is less than 5 µL/min/mg; in [15], 27 µL/min/mg. The Activity entry in the series on Salmonella typhimurium [8] and with Salmonella typhimurium [9] was “Non-Toxic” each time.

In the case of `CCOc1ccc(-c2nnc([C@H]3C[C@H](NC(=O)c4ccnc5cccnc45)C3)n2-c2ccccc2F)nc1`, in [16], half-maximal inhibition (IC50) required 0.63 nM.

As to `CCOc1ccc(-c2nnc([C@H]3C[C@H](NC(=O)c4ccnc5cc(F)cnc45)C3)n2-c2ccccc2F)nc1`, in series [16], the IC50 came to 0.17 nM.

As usually defined, the IC50 is the concentration at which inhibition is half-maximal. What is called Papp A→B is the apparent permeability from the apical to the basolateral side of a cell layer.
